Reference: ChEMBL document CHEMBL4351006, “A new exploration towards aminothiazolquinolone oximes as potentially multi-targeting antibacterial agents: Design, synthesis and evaluation acting on microbes, DNA, HSA and topoisomerase IV” (Eur J Med Chem, 2019)
Converted amounts (≈) assume the structure as drawn.

What was measured:
[1] = system: Klebsiella pneumoniae; assay: Antibacterial activity against Klebsiella pneumoniae assessed as reduction in bacterial cell viability incubated for 24 hrs by two fold serial dilution method; type: functional
Outline: (§1)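 Broth two-fold serial dilution run to CLSI guidelines. Chloromycin, norfloxacin and fluconazole served as reference drugs.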

[2] = system: Candida parapsilosis; assay: Antifungal activity against Candida parapsilosis ATCC 22019 assessed as reduction in fungal cell viability incubated for 24 hrs by two fold serial dilution method; details: Lodderomyces parapsilosis, ATCC 22019, 24 h
[3] = system: Staphylococcus aureus; assay: Antibacterial activity against methicillin resistant Staphylococcus aureus N315 assessed as reduction in bacterial cell viability incubated for 24 hrs by two fold serial dilution method; type: functional; details: N315, 24 h
Outline: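 MIC by two-fold serial dilution following CLSI, with chloromycin and norfloxacin as reference drugs.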

[4] = system: Enterococcus faecalis; assay: Antibacterial activity against Enterococcus faecalis assessed as reduction in bacterial cell viability incubated for 24 hrs by two fold serial dilution method; type: functional; outline: as §1
[5] = system: Escherichia coli; assay: Antibacterial activity against Escherichia coli ATCC 25922 assessed as reduction in bacterial cell viability incubated for 24 hrs by two fold serial dilution method; type: functional; details: ATCC 25922, 24 h; outline: as §1
[6] = system: Staphylococcus aureus; assay: Antibacterial activity against Staphylococcus aureus ATCC 25923 assessed as reduction in bacterial cell viability incubated for 24 hrs by two fold serial dilution method; type: functional; details: ATCC 25923, 24 h; outline: as §1
[7] = system: Aspergillus fumigatus; assay: Antifungal activity against Aspergillus fumigatus assessed as reduction in fungal cell viability incubated for 24 hrs by two fold serial dilution method; type: functional; outline: as §1
[8] = system: Acinetobacter baumannii; assay: Antibacterial activity against Acinetobacter baumannii assessed as reduction in bacterial cell viability incubated for 24 hrs by two fold serial dilution method; type: functional; outline: as §1
[9] = system: Pseudomonas aeruginosa; assay: Antibacterial activity against Pseudomonas aeruginosa assessed as reduction in bacterial cell viability incubated for 24 hrs by two fold serial dilution method; type: functional; outline: as §1
[10] = system: Staphylococcus aureus; assay: Antibacterial activity against Staphylococcus aureus ATCC 29213 assessed as reduction in bacterial cell viability incubated for 24 hrs by two fold serial dilution method; type: functional; details: ATCC 29213, 24 h; outline: as §1
[11] = system: Candida albicans; assay: Antifungal activity against Candida albicans ATCC 90023 assessed as reduction in fungal cell viability incubated for 24 hrs by two fold serial dilution method; type: functional; details: ATCC 90023, 24 h; outline: as §1
[12] = system: Candida tropicalis; assay: Antifungal activity against Candida tropicalis assessed as reduction in fungal cell viability incubated for 24 hrs by two fold serial dilution method; type: functional; outline: as §1
[13] = system: Pseudomonas aeruginosa; assay: Antibacterial activity against Pseudomonas aeruginosa ATCC 27853 assessed as reduction in bacterial cell viability incubated for 24 hrs by two fold serial dilution method; type: functional; details: ATCC 27853, 24 h; outline: as §1
[14] = system: Candida albicans; assay: Antifungal activity against Candida albicans assessed as reduction in fungal cell viability incubated for 24 hrs by two fold serial dilution method; type: functional; outline: as §1
[15] = system: Escherichia coli; assay: Antibacterial activity against Escherichia coli assessed as reduction in bacterial cell viability incubated for 24 hrs by two fold serial dilution method; type: functional; outline: as §1
[16] = system: Staphylococcus aureus; assay: Antibacterial activity against Staphylococcus aureus assessed as reduction in bacterial cell viability incubated for 24 hrs by two fold serial dilution method; type: functional; outline: as §1
[17] = system: Staphylococcus aureus; assay: Antibacterial activity against methicillin resistant Staphylococcus aureus assessed as fold change after 16 serial passages at 0.5 times of MIC incubated for 12 hrs by sequential passaging method; type: functional
[18] = system: Aspergillus fumigatus; assay: Potency index, ratio of MIC of fluconazole to MIC of compound for antifungal activity against Aspergillus fumigatus assessed as reduction in […] incubated for 24 hrs by two fold serial dilution method; type: functional

Structure (SMILES) | MIC [1] [µM] | MIC [2] [µM] | MIC [3] [µM] | MIC [4] [µM] | MIC [5] [µM] | MIC [6] [µM] | MIC [7] [µM] | MIC [8] [µM] | MIC [9] [µM] | MIC [10] [µM] | MIC [11] [µM] | MIC [12] [µM] | MIC [13] [µM] | MIC [14] [µM] | MIC [15] [µM] | MIC [16] [µM] | fold change (FC) [17] | Ratio [18]
CCn1cc(-c2csc(N)n2)c(=O)c2cc(N3CCN(C/C(C)=N/OC)CC3)c(Cl)cc21 | 135 (≈ 64.1 µg/mL) | 67 (≈ 31.8 µg/mL) | 67 (≈ 31.8 µg/mL) | 135 (≈ 64.1 µg/mL) | 269 (≈ 128 µg/mL) | 135 (≈ 64.1 µg/mL) | 269 (≈ 128 µg/mL) | 135 (≈ 64.1 µg/mL) | 269 (≈ 128 µg/mL) | 135 (≈ 64.1 µg/mL) | 269 (≈ 128 µg/mL) | 269 (≈ 128 µg/mL) | 135 (≈ 64.1 µg/mL) | 539 (≈ 256 µg/mL) | 269 (≈ 128 µg/mL) | 67 (≈ 31.8 µg/mL) |  | 
CCn1cc(C(=O)O)c(=O)c2cc(F)c(N3CCNCC3)cc21 [NORFLOXACIN] | 13 (≈ 4.15 µg/mL) |  | 25 (≈ 7.98 µg/mL) | 13 (≈ 4.15 µg/mL) | 25 (≈ 7.98 µg/mL) | 3 (≈ 0.958 µg/mL) |  | 25 (≈ 7.98 µg/mL) | 6 (≈ 1.92 µg/mL) | 3 (≈ 0.958 µg/mL) |  |  | 2 (≈ 0.639 µg/mL) |  | 50 (≈ 16 µg/mL) | 6 (≈ 1.92 µg/mL) | 16 | 
CCn1cc(-c2csc(N)n2)c(=O)c2cc(N3CCN(C/C(=N/OC)c4ccc(F)cc4)CC3)c(Cl)cc21 | 231 (≈ 128 µg/mL) | 58 (≈ 32.2 µg/mL) | 14 (≈ 7.77 µg/mL) | 58 (≈ 32.2 µg/mL) | 58 (≈ 32.2 µg/mL) | 58 (≈ 32.2 µg/mL) | 29 (≈ 16.1 µg/mL) | 115 (≈ 63.8 µg/mL) | 461 (≈ 256 µg/mL) | 58 (≈ 32.2 µg/mL) | 58 (≈ 32.2 µg/mL) | 58 (≈ 32.2 µg/mL) | 58 (≈ 32.2 µg/mL) | 231 (≈ 128 µg/mL) | 14 (≈ 7.77 µg/mL) | 29 (≈ 16.1 µg/mL) |  | 
CCn1cc(-c2csc(N)n2)c(=O)c2cc(F)c(N3CCN(C/C(=N/OC)c4ccc(F)cc4)CC3)cc21 | 951 (≈ 512 µg/mL) | 951 (≈ 512 µg/mL) | 238 (≈ 128 µg/mL) | 475 (≈ 256 µg/mL) | 951 (≈ 512 µg/mL) | 238 (≈ 128 µg/mL) | 951 (≈ 512 µg/mL) | 951 (≈ 512 µg/mL) | 951 (≈ 512 µg/mL) | 475 (≈ 256 µg/mL) | 951 (≈ 512 µg/mL) | 951 (≈ 512 µg/mL) | 951 (≈ 512 µg/mL) | 951 (≈ 512 µg/mL) | 475 (≈ 256 µg/mL) | 475 (≈ 256 µg/mL) |  | 
CCn1cc(-c2csc(N)n2)c(=O)c2cc(N3CCN(C/C(=N/OC)c4ccc(Cl)cc4)CC3)c(Cl)cc21 | 448 (≈ 256 µg/mL) | 448 (≈ 256 µg/mL) | 224 (≈ 128 µg/mL) | 448 (≈ 256 µg/mL) | 448 (≈ 256 µg/mL) | 224 (≈ 128 µg/mL) | 448 (≈ 256 µg/mL) | 448 (≈ 256 µg/mL) | 448 (≈ 256 µg/mL) | 224 (≈ 128 µg/mL) | 224 (≈ 128 µg/mL) | 448 (≈ 256 µg/mL) | 448 (≈ 256 µg/mL) | 448 (≈ 256 µg/mL) | 448 (≈ 256 µg/mL) | 224 (≈ 128 µg/mL) |  | 
CCn1cc(-c2csc(N)n2)c(=O)c2cc(N3CCN(C/C(=N/OC)c4ccc(OC)cc4)CC3)c(Cl)cc21 | 451 (≈ 256 µg/mL) | 451 (≈ 256 µg/mL) | 451 (≈ 256 µg/mL) | 451 (≈ 256 µg/mL) | 451 (≈ 256 µg/mL) | 451 (≈ 256 µg/mL) | 451 (≈ 256 µg/mL) | 451 (≈ 256 µg/mL) | 451 (≈ 256 µg/mL) | 451 (≈ 256 µg/mL) | 226 (≈ 128 µg/mL) | 226 (≈ 128 µg/mL) | 451 (≈ 256 µg/mL) | 451 (≈ 256 µg/mL) | 451 (≈ 256 µg/mL) | 451 (≈ 256 µg/mL) |  | 
CCn1cc(-c2csc(N)n2)c(=O)c2cc(F)c(N3CCN(C/C(C)=N/NC(N)=O)CC3)cc21 | 526 (≈ 256 µg/mL) | 66 (≈ 32.1 µg/mL) | 66 (≈ 32.1 µg/mL) | 526 (≈ 256 µg/mL) | 263 (≈ 128 µg/mL) | 132 (≈ 64.2 µg/mL) | 263 (≈ 128 µg/mL) | 263 (≈ 128 µg/mL) | 263 (≈ 128 µg/mL) | 263 (≈ 128 µg/mL) | 132 (≈ 64.2 µg/mL) | 132 (≈ 64.2 µg/mL) | 132 (≈ 64.2 µg/mL) | 526 (≈ 256 µg/mL) | 263 (≈ 128 µg/mL) | 263 (≈ 128 µg/mL) |  | 3
CCn1cc(-c2csc(N)n2)c(=O)c2cc(F)c(N3CCN(C/C(=N/OC)c4ccc(OC)cc4)CC3)cc21 | 465 (≈ 256 µg/mL) | 465 (≈ 256 µg/mL) | 465 (≈ 256 µg/mL) | 232 (≈ 128 µg/mL) | 232 (≈ 128 µg/mL) | 465 (≈ 256 µg/mL) | 465 (≈ 256 µg/mL) | 465 (≈ 256 µg/mL) | 465 (≈ 256 µg/mL) | 465 (≈ 256 µg/mL) | 465 (≈ 256 µg/mL) | 232 (≈ 128 µg/mL) | 465 (≈ 256 µg/mL) | 232 (≈ 128 µg/mL) | 465 (≈ 256 µg/mL) | 465 (≈ 256 µg/mL) |  | 
CCn1cc(-c2csc(N)n2)c(=O)c2cc(N3CCN(C/C(=N/OC)c4ccc(Cl)cc4Cl)CC3)c(Cl)cc21 | 422 (≈ 256 µg/mL) | 422 (≈ 256 µg/mL) | 211 (≈ 128 µg/mL) | 211 (≈ 128 µg/mL) | 422 (≈ 256 µg/mL) | 422 (≈ 256 µg/mL) | 422 (≈ 256 µg/mL) | 422 (≈ 256 µg/mL) | 422 (≈ 256 µg/mL) | 211 (≈ 128 µg/mL) | 845 (≈ 512 µg/mL) | 422 (≈ 256 µg/mL) | 422 (≈ 256 µg/mL) | 422 (≈ 256 µg/mL) | 422 (≈ 256 µg/mL) | 422 (≈ 256 µg/mL) |  | 
